The source made the active and inactive calls. The calls are words filed in the database; no cut-off is given here.
Key:
[1] = biological target: 5-hydroxytryptamine receptor 6 (Homo sapiens, UniProt P50406); experiment: Binding affinity to human recombinant 5-HT6 receptor by radioligand displacement assay
[2] = biological target: Alpha-1B adrenergic receptor (Rattus norvegicus, UniProt P15823); experiment: Inhibition of rat adrenergic Alpha-1B receptor
[3] = biological target: T1, Cytochrome P450 3A4 (Homo sapiens, UniProt P08684); experiment: Inhibition of CYP3A4 in human liver microsomes using atorvastatin as probe
[4] = biological target: T2, 5-hydroxytryptamine receptor 2C (Homo sapiens, UniProt P28335); experiment: Binding affinity to human recombinant 5-HT2C receptor by radioligand displacement assay
T2 sequence (P28335 whole entry): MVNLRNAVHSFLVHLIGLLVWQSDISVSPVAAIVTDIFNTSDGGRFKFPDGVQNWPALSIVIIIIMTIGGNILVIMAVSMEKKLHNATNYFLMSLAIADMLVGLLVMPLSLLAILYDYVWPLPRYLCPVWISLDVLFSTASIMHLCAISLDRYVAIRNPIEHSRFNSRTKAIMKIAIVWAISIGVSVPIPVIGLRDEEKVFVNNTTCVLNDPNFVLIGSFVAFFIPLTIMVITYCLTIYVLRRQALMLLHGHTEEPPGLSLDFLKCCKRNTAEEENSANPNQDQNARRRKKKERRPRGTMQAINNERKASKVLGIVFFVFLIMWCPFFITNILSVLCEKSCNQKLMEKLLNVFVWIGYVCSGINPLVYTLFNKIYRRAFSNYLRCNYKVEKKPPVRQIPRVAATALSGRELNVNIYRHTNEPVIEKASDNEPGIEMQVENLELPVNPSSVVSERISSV

[5] = biological target: T1, Cytochrome P450 3A4; experiment: Inhibition of CYP3A4 in human liver microsomes using midazolam as probe
[6] = biological target: Cytochrome P450 2C9 (Homo sapiens, UniProt P11712); experiment: Inhibition of human recombinant CYP2C9
[7] = biological target: Cytochrome P450 2C19 (Homo sapiens, UniProt P33261); experiment: Inhibition of human recombinant CYP219
[8] = biological target: Voltage-gated inwardly rectifying potassium channel KCNH2 (Homo sapiens, UniProt Q12809); experiment: Displacement of [3H]dofetilide from human ERG by SPA
Voltage-gated inwardly rectifying potassium channel KCNH2, sequence (Q12809 whole entry): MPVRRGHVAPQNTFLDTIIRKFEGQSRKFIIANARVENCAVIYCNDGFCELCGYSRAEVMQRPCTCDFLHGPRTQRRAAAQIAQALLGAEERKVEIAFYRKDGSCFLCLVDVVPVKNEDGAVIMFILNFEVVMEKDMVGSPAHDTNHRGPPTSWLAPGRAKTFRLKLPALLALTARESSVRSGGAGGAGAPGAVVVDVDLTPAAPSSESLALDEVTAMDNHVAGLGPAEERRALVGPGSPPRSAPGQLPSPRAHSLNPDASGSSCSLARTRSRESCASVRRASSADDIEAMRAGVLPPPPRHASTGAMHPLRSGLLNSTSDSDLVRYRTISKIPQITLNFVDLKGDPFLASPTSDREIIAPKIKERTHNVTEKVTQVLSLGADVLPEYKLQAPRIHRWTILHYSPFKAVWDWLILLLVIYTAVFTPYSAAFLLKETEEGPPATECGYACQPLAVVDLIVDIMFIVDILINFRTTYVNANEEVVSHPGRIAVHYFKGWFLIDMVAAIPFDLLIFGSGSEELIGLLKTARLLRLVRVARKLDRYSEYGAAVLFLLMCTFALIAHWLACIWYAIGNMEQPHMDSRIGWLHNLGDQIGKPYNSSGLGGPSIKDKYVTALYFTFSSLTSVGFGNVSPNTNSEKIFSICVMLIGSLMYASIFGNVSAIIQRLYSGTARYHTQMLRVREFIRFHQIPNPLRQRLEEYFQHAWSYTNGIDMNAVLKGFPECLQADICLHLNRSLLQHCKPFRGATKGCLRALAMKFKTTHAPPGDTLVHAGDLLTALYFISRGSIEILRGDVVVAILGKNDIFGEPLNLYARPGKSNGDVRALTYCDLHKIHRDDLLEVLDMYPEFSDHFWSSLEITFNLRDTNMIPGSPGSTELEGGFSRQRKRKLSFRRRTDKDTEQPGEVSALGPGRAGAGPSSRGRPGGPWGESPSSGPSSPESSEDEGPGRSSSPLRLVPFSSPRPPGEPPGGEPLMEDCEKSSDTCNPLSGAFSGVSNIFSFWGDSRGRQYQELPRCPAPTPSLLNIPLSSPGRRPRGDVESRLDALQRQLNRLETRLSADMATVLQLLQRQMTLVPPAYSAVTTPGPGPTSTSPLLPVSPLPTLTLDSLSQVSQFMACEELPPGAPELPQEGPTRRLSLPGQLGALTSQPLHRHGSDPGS

[9] = Plasma protein binding in dog at 1 ug/mL by equilibrium dialysis method
[10] = biological target: T1, Cytochrome P450 3A4; experiment: Inhibition of human recombinant CYP3A4
[11] = biological target: Alpha-1A adrenergic receptor (Rattus norvegicus, UniProt P43140); experiment: Inhibition of rat adrenergic alpha1A receptor
[12] = biological target: T1, Cytochrome P450 3A4; experiment: Inhibition of CYP3A4 in human liver microsomes using nifedipine as probe
[13] = Plasma protein binding in human at 1 ug/mL by equilibrium dialysis method
[14] = biological target: Cytochrome P450 2D6 (Homo sapiens, UniProt P10635); experiment: Inhibition of human recombinant CYP2D6
[15] = Protein binding in rat plasma at 1 ug/mL by equilibrium dialysis method
[16] = biological target: Cytochrome P450 1A2 (Homo sapiens, UniProt P05177); experiment: Inhibition of human recombinant CYP1A2
[17] = biological target: T3, 5-hydroxytryptamine receptor 1A (Homo sapiens, UniProt P08908); experiment: Displacement of [3H]WAY100635 from human recombinant 5-HT1A receptor expressed in CHO cells; type: cell-based
T3 sequence (P08908 whole entry): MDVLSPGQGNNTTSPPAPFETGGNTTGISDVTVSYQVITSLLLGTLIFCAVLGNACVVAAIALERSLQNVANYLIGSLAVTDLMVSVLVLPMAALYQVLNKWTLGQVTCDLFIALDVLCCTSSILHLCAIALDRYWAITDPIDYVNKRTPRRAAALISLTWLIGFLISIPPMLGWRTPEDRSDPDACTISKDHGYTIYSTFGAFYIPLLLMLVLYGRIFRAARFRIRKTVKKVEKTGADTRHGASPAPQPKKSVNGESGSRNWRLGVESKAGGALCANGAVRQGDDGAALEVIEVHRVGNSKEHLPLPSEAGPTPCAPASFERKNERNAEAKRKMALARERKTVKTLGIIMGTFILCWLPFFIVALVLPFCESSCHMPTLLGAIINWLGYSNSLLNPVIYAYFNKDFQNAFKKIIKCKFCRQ

[18] = biological target: T4, 5-hydroxytryptamine receptor 1D (Homo sapiens, UniProt P28221); experiment: Displacement of [3H]5-HT from human recombinant 5-HT1D receptor expressed in CHO cells; type: cell-based
T4 sequence (P28221 whole entry): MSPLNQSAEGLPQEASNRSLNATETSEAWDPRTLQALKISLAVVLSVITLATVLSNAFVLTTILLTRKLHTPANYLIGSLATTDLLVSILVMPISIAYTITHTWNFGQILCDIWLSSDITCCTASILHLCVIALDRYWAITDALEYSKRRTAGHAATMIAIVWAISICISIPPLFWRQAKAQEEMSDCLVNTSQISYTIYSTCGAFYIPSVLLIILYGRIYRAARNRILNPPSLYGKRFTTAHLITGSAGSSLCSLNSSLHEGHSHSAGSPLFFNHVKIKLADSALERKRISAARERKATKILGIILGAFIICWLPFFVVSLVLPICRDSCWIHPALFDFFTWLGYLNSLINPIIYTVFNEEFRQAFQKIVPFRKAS

[19] = biological target: D(3) dopamine receptor (Homo sapiens, UniProt P35462); experiment: Binding affinity to human recombinant dopamine D3 receptor by radioligand displacement assay
D(3) dopamine receptor, sequence (P35462 whole entry): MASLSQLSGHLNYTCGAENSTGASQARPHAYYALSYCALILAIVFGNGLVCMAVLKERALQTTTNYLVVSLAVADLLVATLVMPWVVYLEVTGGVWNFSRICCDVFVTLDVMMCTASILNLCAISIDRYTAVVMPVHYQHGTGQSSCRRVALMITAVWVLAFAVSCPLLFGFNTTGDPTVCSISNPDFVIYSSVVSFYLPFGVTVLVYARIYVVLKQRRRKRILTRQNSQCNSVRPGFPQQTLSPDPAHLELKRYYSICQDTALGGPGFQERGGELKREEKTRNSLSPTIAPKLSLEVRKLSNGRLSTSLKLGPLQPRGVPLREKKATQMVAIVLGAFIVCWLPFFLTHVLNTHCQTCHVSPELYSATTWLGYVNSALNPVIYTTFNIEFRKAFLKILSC

[20] = biological target: Sodium-dependent serotonin transporter (Rattus norvegicus, UniProt P31652); experiment: Inhibition of [3H]5-HT uptake at SERT in rat cortical synaptosomes; type: subcellular, Brain
Sodium-dependent serotonin transporter, sequence (P31652 whole entry): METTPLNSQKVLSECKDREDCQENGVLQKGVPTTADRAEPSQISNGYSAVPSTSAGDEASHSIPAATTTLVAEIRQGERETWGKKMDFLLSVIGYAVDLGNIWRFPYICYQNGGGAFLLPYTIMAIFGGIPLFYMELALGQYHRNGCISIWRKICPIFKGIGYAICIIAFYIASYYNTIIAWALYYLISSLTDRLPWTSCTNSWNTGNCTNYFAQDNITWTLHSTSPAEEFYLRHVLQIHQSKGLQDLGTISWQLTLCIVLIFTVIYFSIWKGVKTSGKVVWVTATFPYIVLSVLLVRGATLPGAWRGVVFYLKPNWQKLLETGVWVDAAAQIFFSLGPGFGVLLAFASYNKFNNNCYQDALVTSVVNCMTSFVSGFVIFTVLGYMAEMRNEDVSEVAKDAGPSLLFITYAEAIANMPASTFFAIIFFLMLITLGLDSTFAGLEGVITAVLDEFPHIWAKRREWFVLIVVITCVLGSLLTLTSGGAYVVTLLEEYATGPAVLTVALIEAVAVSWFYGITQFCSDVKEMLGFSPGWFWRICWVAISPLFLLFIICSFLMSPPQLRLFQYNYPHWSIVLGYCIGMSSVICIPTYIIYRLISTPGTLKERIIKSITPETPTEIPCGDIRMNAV

[21] = biological target: T5, 5-hydroxytryptamine receptor 1A (Homo sapiens) (UniProt P08908); experiment: Intrinsic activity at human recombinant 5-HT1A receptor expressed in HEK293 cells by [S35]GTPgammaS binding assay relative to 5-HT; type: functional, cell-based
T5 sequence (whole entry): T3 sequence (P08908 whole entry)
Summary of the method: (§1)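 [35S]-GTPγS binding in membranes from 10^6 cells (HEK293 for 5-HT1A; CHO for 5-HT1B, 5-HT1D), preincubated 30 min at 30 °C with compound in 20 mM HEPES pH 7.4, 3 mM MgCl2, 100 mM NaCl, 10 μM GDP, 0.2 mM ascorbate. 100 pM [35S]-GTPγS added, 30 min more at 30 °C; nonspecific with 20 μM GTPγS; filtration and scintillation counting.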

[22] = biological target: T4, 5-hydroxytryptamine receptor 1D; experiment: Inverse agonist activity at human recombinant 5-HT1D receptor expressed in CHO cells by [S35]GTPgammaS binding assay; type: functional, cell-based; summary of the method: as §1
[23] = biological target: T6, 5-hydroxytryptamine receptor 1B (Homo sapiens, UniProt P28222); experiment: Displacement of [3H]5-HT from human recombinant 5-HT1B receptor expressed in CHO cells; type: cell-based
T6 sequence (P28222 whole entry): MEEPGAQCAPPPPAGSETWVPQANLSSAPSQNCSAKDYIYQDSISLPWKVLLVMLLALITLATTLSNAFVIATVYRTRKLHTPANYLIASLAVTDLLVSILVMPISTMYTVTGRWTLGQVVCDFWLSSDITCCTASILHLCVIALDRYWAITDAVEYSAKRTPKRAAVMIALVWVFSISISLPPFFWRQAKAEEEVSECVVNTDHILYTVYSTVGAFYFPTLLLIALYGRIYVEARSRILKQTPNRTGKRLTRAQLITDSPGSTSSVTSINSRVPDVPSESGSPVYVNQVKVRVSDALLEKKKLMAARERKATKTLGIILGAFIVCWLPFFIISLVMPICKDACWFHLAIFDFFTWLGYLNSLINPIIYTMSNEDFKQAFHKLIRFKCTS

[24] = biological target: 5-hydroxytryptamine receptor 7 (Homo sapiens, UniProt P34969); experiment: Binding affinity to human recombinant 5-HT7 receptor by radioligand displacement assay
5-hydroxytryptamine receptor 7, sequence (P34969 whole entry): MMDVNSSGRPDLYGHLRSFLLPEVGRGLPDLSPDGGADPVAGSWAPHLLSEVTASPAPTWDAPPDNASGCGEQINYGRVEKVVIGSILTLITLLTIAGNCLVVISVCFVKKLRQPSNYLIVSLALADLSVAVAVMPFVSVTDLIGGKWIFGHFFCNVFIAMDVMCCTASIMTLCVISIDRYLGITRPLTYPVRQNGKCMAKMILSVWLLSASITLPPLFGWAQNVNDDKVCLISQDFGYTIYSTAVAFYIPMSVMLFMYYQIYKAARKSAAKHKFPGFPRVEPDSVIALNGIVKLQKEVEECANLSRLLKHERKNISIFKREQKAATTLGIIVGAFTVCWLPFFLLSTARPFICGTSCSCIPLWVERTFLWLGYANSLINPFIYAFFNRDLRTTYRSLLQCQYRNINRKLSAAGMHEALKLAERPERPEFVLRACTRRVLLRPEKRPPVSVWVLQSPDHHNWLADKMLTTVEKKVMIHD

[25] = biological target: 5-hydroxytryptamine receptor 2A (Homo sapiens, UniProt P28223); experiment: Binding affinity to human recombinant 5-HT2A receptor by radioligand displacement assay
5-hydroxytryptamine receptor 2A, sequence (P28223 whole entry): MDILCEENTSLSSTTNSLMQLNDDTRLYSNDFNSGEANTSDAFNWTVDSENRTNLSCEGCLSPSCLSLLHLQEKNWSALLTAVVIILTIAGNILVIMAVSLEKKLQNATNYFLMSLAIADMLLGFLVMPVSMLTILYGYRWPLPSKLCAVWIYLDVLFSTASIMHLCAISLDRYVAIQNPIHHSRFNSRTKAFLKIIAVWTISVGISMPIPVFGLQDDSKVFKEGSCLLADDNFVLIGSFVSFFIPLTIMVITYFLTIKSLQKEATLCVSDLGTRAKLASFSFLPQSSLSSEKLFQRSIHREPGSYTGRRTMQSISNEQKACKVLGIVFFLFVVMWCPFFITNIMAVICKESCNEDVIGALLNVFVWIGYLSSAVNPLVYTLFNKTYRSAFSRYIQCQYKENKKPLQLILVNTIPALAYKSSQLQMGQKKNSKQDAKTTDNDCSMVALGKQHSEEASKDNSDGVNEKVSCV

[26] = biological target: T6, 5-hydroxytryptamine receptor 1B; experiment: Inverse agonist activity at human recombinant 5-HT1B receptor expressed in CHO cells by [S35]GTPgammaS binding assay; type: functional, cell-based; summary of the method: as §1
[27] = biological target: D(2) dopamine receptor (Homo sapiens, UniProt P14416); experiment: Binding affinity to human recombinant dopamine D2 receptor by radioligand displacement assay
D(2) dopamine receptor, sequence (P14416 whole entry): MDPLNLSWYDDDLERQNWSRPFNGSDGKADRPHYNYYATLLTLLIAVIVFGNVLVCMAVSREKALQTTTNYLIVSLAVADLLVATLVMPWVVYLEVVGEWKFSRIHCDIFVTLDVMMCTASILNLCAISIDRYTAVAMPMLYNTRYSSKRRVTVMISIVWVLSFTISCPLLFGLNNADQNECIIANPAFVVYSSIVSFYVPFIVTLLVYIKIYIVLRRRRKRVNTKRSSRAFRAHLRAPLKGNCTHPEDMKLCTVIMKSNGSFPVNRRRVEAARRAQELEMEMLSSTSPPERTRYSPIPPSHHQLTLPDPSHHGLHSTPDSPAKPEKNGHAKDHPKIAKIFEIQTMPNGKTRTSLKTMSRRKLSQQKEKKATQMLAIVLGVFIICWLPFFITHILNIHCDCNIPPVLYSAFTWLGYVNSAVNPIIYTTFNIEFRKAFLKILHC

[28] = biological target: 5-hydroxytryptamine receptor 2B (Homo sapiens, UniProt P41595); experiment: Binding affinity to human recombinant 5-HT2B receptor by radioligand displacement assay
5-hydroxytryptamine receptor 2B, sequence (P41595 whole entry): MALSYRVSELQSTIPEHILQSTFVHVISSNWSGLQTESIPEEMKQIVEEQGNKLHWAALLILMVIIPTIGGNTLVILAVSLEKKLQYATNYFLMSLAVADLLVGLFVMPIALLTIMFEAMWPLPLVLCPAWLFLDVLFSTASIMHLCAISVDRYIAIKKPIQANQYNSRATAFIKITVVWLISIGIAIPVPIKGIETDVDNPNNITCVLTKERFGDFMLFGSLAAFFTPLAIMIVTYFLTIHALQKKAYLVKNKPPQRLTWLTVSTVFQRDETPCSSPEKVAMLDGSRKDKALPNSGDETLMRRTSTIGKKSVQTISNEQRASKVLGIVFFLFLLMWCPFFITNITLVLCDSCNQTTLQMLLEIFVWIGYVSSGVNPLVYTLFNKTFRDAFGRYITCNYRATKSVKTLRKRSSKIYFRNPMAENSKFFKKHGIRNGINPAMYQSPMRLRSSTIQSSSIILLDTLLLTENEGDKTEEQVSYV

[29] = Ratio of drug level in brain to blood in Sprague-Dawley rat after 1 hr; type: ADME, tissue-based; conditions: read-out: BBR
Summary of the method: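 Male Sprague-Dawley rats dosed iv at 0.5 mg/kg (2.5% DMSO in glucosate), n=3, as a cassette. At 1 h, CO2 anaesthesia, blood taken by heart puncture and brain removed. Both matrices analysed by protein precipitation and LC-MS/MS.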

[30] = Clearance in Sprague-Dawley rat at 0.5 mg/kg, iv after 24 hrs; type: ADME, organism-based; set-up: dose 0.5 mg/kg, route intravenous; conditions: in vivo
Summary of the method: (§2)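 Male Sprague-Dawley rats given 0.5 mg/kg iv (2 mL/kg, 2.5% DMSO in glucosate solution), n=3, cassette dosing; blood collected at intervals up to 24 h, protein precipitation and LC-MS/MS quantification.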

[31] = Half life in cynomolgus monkey at 1 mg/kg, iv; conditions: in vivo
[32] = Solubility of the compound in water; type: physicochemical
Summary of the method: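 Measured on the dihydrochloride salt form, dissolved in water.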

[33] = in vivo; conditions: dog, plasma, po, 10 mg/kg
[34] = system: Rattus norvegicus; experiment: Inhibition of 8-OH-DPAT-induced hyperlocomotory activity in Sprague-Dawley rat administered orally 60 mins before 8-OH-DPATchallenge; type: functional
Summary of the method: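 Male Sprague-Dawley rats (250–350 g) dosed orally (5 mL/kg) at 0.03, 0.1 or 0.3 mg/kg or vehicle, 60 min before sc 8-OH-DPAT 0.2 mg/kg (2 mL/kg). Total distance travelled recorded by infrared sensors over 30 min immediately after; 8–9 rats per group.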

[35] = in vivo; conditions: dog, po, 10 mg/kg
[36] = Clearance in cynomolgus monkey at 1 mg/kg, iv; conditions: in vivo
[37] = Solubility of the compound in simulated gastric fluid at pH 1.2 at 25 degC; type: physicochemical
[38] = in vivo; conditions: cynomolgus monkey, po, 10 mg/kg
[39] = Clearance in dog at 0.5 mg/kg, iv; conditions: in vivo
[40] = Cmax in Sprague-Dawley rat at 1 mg/kg, po after 24 hrs; type: ADME, organism-based; set-up: dose 1 mg/kg, route oral; conditions: in vivo
Summary of the method: (§3)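 Male Sprague-Dawley rats dosed po at 1 mg/kg (10 mL/kg, 1% DMSO in aqueous 0.5% methocel), n=3, as a cassette with other compounds; blood sampled at intervals up to 24 h and analysed by protein precipitation then LC-MS/MS.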

[41] = Solubility of the compound in fed state simulated intestinal fluid at pH 5.5 at 25 degC; type: physicochemical
Summary of the method: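 Solubility determined at 25 °C in fed state simulated intestinal fluid at pH 5.5.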

[42] = Half life in dog at 0.5 mg/kg, iv; conditions: in vivo
[43] = in vivo; conditions: cynomolgus monkey, po, 10 mg/kg; remark: listed apart in the source
[44] = Half life in Sprague-Dawley rat at 0.5 mg/kg, iv after 24 hrs; type: ADME, organism-based; set-up: dose 0.5 mg/kg, route intravenous; conditions: in vivo; summary of the method: as §2
[45] = AUC (0 to infinity) in Sprague-Dawley rat at 1 mg/kg, po after 24 hrs; type: ADME, organism-based; set-up: time infinity, dose 1 mg/kg, route oral; conditions: plasma; summary of the method: as §3
[46] = Oral bioavailability in Sprague-Dawley rat at 1 mg/kg, po after 24 hrs; type: ADME, organism-based; conditions: in vivo; summary of the method: as §3
[47] = in vivo; conditions: dog, po, 1 mg/kg
[48] = in vivo; conditions: cynomolgus monkey, plasma, po, 10 mg/kg
[49] = biological target: T6, 5-hydroxytryptamine receptor 1B; experiment: Intrinsic activity at human recombinant 5-HT1B receptor expressed in CHO cells by [S35]GTPgammaS binding assay relative to 5-HT; type: functional, cell-based; summary of the method: as §1
[50] = biological target: T5, 5-hydroxytryptamine receptor 1A (Homo sapiens); experiment: Inverse agonist activity at human recombinant 5-HT1A receptor expressed in HEK293 cells by [S35]GTPgammaS binding assay; type: functional, cell-based; summary of the method: as §1

| Structure (SMILES) | Ki [1] [nM] | Ki [4] [nM] | Ki [8] [nM] | Ki [17] [nM] | Ki [18] [nM] | Ki [19] [nM] | Ki [20] [nM] | Intrinsic activity [21] | Activity [22] | Ki [23] [nM] | Ki [24] [nM] | Ki [25] [nM] | Activity [26] | Ki [27] [nM] | Ki [28] [nM] | Intrinsic activity [49] | other results |
| --- | --- | --- | --- | --- | --- | --- | --- | --- | --- | --- | --- | --- | --- | --- | --- | --- | --- |
| Cc1ccc2c(N3CCN(CCc4cccc(N5CCNC5=O)c4)CC3)cccc2n1 [GSK163090] | > 5010 | 1580 | 12600 |  |  |  |  |  |  |  |  |  |  |  |  |  | IC50 [2]: 25.1 nM; IC50 [3]: 21000 nM; IC50 [5]: 21000 nM; IC50 [6]: 60000 nM; IC50 [7]: 76000 nM; fraction unbound at 1 ug/mL [9]: 0.045; IC50 [10]: 67000 nM; IC50 [11]: 25.1 nM; IC50 [12]: 21000 nM; fraction unbound at 1 ug/mL [13]: 0.041; IC50 [14]: 86000 nM; fraction unbound at 1 ug/mL [15]: 0.041; IC50 [16]: 96000 nM |
| CCNC(=O)Nc1cccc(CCN2CCN(c3cccc4nc(C)ccc34)CC2)c1 | > 6310 | 794 | 631 | 2 | 0.158 | 126 | 501 | 0 | Active | 1.26 | 39.8 | 316 | Active | 316 | 398 |  |  |
| Cc1ccc2c(N3CCN(CCc4cccc(N5CCNC5=O)c4)CC3)cccc2n1.Cl.Cl |  |  |  |  |  |  |  |  |  |  |  |  |  |  |  |  | Kp at 1 h [29]: 0.5; clearance [30]: 11 mL/min/kg; half-life [31]: 5.3 h; solubility [32]: > 10000 µg/mL; AUC(0-inf) [33]: 2550 ng·h/mL; ED50 ([34]; po): 0.03 mg/kg; Cmax [35]: 1300 ng/mL; clearance [36]: 25 mL/min/kg; solubility [37]: > 10000 µg/mL; bioavailability [38]: 63%; clearance [39]: 60 mL/min/kg; Cmax [40]: 122 ng/mL; solubility [41]: 500 µg/mL; half-life [42]: 0.8 h; Cmax [43]: 1390 ng/mL; half-life [44]: 3.2 h; AUC(0-inf) [45]: 889 ng·h/mL; bioavailability [46]: 58%; bioavailability [47]: 6%; AUC(0-inf) [48]: 4220 ng·h/mL |
| Cc1ccc2c(N3CCN(CCc4cccc(N5CCOC5=O)c4)CC3)cccc2n1 | 3160 | > 5010 | 2000 |  | 0.158 | 200 | 501 | 0 | Active |  | 501 | 794 |  | 794 | 1260 | 0 |  |
| Cc1ccc2c(N3CCN(CCc4cccc(NC(=O)c5ccccc5)c4)CC3)cccc2n1 | > 1000 | 794 | 50.1 | 1 | 0.316 | 100 | 2000 |  | Active | 2.51 | 79.4 | 79.4 | Active | 398 | 126 |  | Activity [50]: Active |
| Cc1ccc2c(N3CCN(CCc4cccc(NS(C)(=O)=O)c4)CC3)cccc2n1 |  |  |  |  |  |  |  | 0 | Active |  |  |  |  |  |  | 0.1 | inhibition [34]: Dose-dependent effect |
